Results: ChEMBL document CHEMBL4000161, “Rearranged 6/6/5/6-Fused Triterpenoid Acids from the Stems of Kadsura coccinea” (J Nat Prod, 2016)

What was measured:
Assay type in all cases: functional, cell-based
[1] = tested on: HL-60; experiment: Cytotoxicity against human HL60 cells assessed as decrease in cell viability after 48 hrs by MTS assay; settings: HL-60, 48 h
How it was run: (§1)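 Cells kept in RPMI-1640 or DMEM with 10% FBS, 37 °C, 5% CO2. Seeded at 1 × 10^5 cells/mL; adherent lines left 12 h to attach, suspension cells (HL-60) seeded just before dosing. Triplicate wells at various concentrations for 48 h; MTS then 4 h at 37 °C; lysis in 20% SDS/50% DMF; OD 490 nm. IC50 by Reed and Muench method.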

[2] = tested on: SW480; experiment: Cytotoxicity against human SW480 cells assessed as decrease in cell viability after 48 hrs by MTS assay; settings: SW480, 48 h; how it was run: as §1
[3] = tested on: MCF7; experiment: Cytotoxicity against human MCF7 cells assessed as decrease in cell viability after 48 hrs by MTS assay; settings: MCF7, 48 h; how it was run: as §1
[4] = tested on: SMMC-7721; experiment: Cytotoxicity against human SMMC7721 cells assessed as decrease in cell viability after 48 hrs by MTS assay; settings: SMMC-7721, 48 h; how it was run: as §1
[5] = tested on: A549; experiment: Cytotoxicity against human A549 cells assessed as decrease in cell viability after 48 hrs by MTS assay; settings: A549, 48 h; how it was run: as §1
[6] = tested on: HeLa; experiment: Cytotoxicity against human HeLa cells assessed as decrease in cell viability after 48 hrs by MTS assay; how it was run: as §1

C=C1[C@@H]([C@H](C)C[C@@H]2C=C(C)C(=O)O2)CC[C@@]2(C)C3=CC[C@H]4C(C)(C)[C@H](O)CC[C@]4(C)[C@@H]3C[C@@H]12
IC50 [1]: 7.36 µM | IC50 [2]: 25.4 µM | IC50 [3]: 13.6 µM | IC50 [4]: > 40 µM | IC50 [5]: > 40 µM | IC50 [6]: 18.6 µM

C=C1[C@@H]([C@H](C)C[C@@H](O)/C=C(\C)C(=O)O)CC[C@@]2(C)C3=CC[C@H]4C(C)(C)[C@H](OC(C)=O)CC[C@]4(C)[C@@H]3C[C@@H]12
IC50 [1]: > 10 µM | IC50 [2]: > 10 µM | IC50 [3]: > 10 µM | IC50 [4]: > 10 µM | IC50 [5]: > 10 µM | IC50 [6]: > 10 µM

C=C1[C@@H]([C@H](C)CC/C=C(/C)C(=O)O)CC[C@@]2(C)C3=CC[C@H]4C(C)(C)C(=O)CC[C@]4(C)[C@@H]3C[C@@H]12
IC50 [1]: > 10 µM | IC50 [2]: > 10 µM | IC50 [3]: > 10 µM | IC50 [4]: > 10 µM | IC50 [5]: > 10 µM | IC50 [6]: > 10 µM

C/C(=C/CC[C@@H](C)C1=C(CO)[C@@H]2C[C@@H]3C(=CC[C@H]4C(C)(C)C(=O)CC[C@]34C)[C@]2(C)CC1)C(=O)O
IC50 [1]: > 10 µM | IC50 [2]: > 10 µM | IC50 [3]: > 10 µM | IC50 [4]: > 10 µM | IC50 [5]: > 10 µM | IC50 [6]: > 10 µM

CC(=O)O[C@@H]1CC[C@]2(C)[C@@H]3C[C@H]4[C@@](C)(O)[C@@H]([C@H](C)CC/C=C(/C)C(=O)O)CC[C@@]4(C)C3=CC[C@H]2C1(C)C
IC50 [1]: > 10 µM | IC50 [2]: > 10 µM | IC50 [3]: > 10 µM | IC50 [4]: > 10 µM | IC50 [5]: > 10 µM | IC50 [6]: > 10 µM

CC(=O)O[C@@H]1CC[C@]2(C)[C@@H]3C[C@H]4C(CO)=C([C@H](C)CC/C=C(/C)C(=O)O)CC[C@@]4(C)C3=CC[C@H]2C1(C)C
IC50 [1]: > 10 µM | IC50 [2]: > 10 µM | IC50 [3]: > 10 µM | IC50 [4]: > 10 µM | IC50 [5]: > 10 µM | IC50 [6]: > 10 µM

C=C1[C@@H]([C@H](C)CC/C=C(/C)C(=O)O)CC[C@@]2(C)C3=CC[C@H]4C(C)(C)[C@@H](O)CC[C@]4(C)[C@@H]3C[C@@H]12
IC50 [1]: > 10 µM | IC50 [2]: > 10 µM | IC50 [3]: > 10 µM | IC50 [4]: > 10 µM | IC50 [5]: > 10 µM | IC50 [6]: > 10 µM

C=C1[C@@H]([C@H](C)CC(=O)/C=C(\C)C(=O)O)CC[C@@]2(C)C3=CC[C@H]4C(C)(C)[C@H](OC(C)=O)CC[C@]4(C)[C@@H]3C[C@@H]12
IC50 [1]: 3.11 µM | IC50 [2]: 5.99 µM | IC50 [3]: 4.61 µM | IC50 [4]: 11.6 µM | IC50 [5]: 13 µM | IC50 [6]: 7.77 µM

C=C1[C@@H]([C@H](C)C[C@H]2C=C(C)C(=O)O2)CC[C@@]2(C)C3=CC[C@H]4C(C)(C)[C@H](O)CC[C@]4(C)[C@@H]3C[C@@H]12
IC50 [1]: 10.4 µM | IC50 [2]: 20.1 µM | IC50 [3]: 15.6 µM | IC50 [4]: 25 µM | IC50 [5]: 27.1 µM | IC50 [6]: 12.3 µM

CC(=O)O[C@@H]1CC[C@]2(C)[C@@H]3C[C@H]4C(C=O)=C([C@H](C)CC/C=C(/C)C(=O)O)CC[C@@]4(C)C3=CC[C@H]2C1(C)C
IC50 [1]: > 10 µM | IC50 [2]: > 10 µM | IC50 [3]: > 10 µM | IC50 [4]: > 10 µM | IC50 [5]: > 10 µM | IC50 [6]: > 10 µM

C=C1[C@@H]([C@H](C)CC/C=C(/C)C(=O)O)CC[C@@]2(C)C3=CC[C@H]4C(C)(C)[C@H](O)CC[C@]4(C)[C@@H]3C[C@@H]12
IC50 [1]: > 10 µM | IC50 [2]: > 10 µM | IC50 [3]: > 10 µM | IC50 [4]: > 10 µM | IC50 [5]: > 10 µM | IC50 [6]: > 10 µM

C=C1[C@@H]([C@H](C)CC/C=C(/C)C(=O)O)CC[C@@]2(C)C3=CC(=O)[C@H]4C(C)(C)[C@H](OC(C)=O)CC[C@]4(C)[C@@H]3C[C@@H]12
IC50 [1]: > 10 µM | IC50 [2]: > 10 µM | IC50 [3]: > 10 µM | IC50 [4]: > 10 µM | IC50 [5]: > 10 µM | IC50 [6]: > 10 µM

CC(=O)O[C@@H]1CC[C@]2(C)[C@@H]3CC4=C(CO)[C@@H]([C@H](C)CC/C=C(/C)C(=O)O)CC[C@@]4(C)C3=CC[C@H]2C1(C)C
IC50 [1]: > 10 µM | IC50 [2]: > 10 µM | IC50 [3]: > 10 µM | IC50 [4]: > 10 µM | IC50 [5]: > 10 µM | IC50 [6]: > 10 µM

C=C1[C@@H]([C@H](C)CC/C=C(/C)C(=O)O)CC[C@]2(C)[C@H]1C[C@H]1[C@@]3(C)CCC(=O)C(C)(C)[C@@H]3C[C@@H]3O[C@@]312
IC50 [1]: > 10 µM | IC50 [2]: > 10 µM | IC50 [3]: > 10 µM | IC50 [4]: > 10 µM | IC50 [5]: > 10 µM | IC50 [6]: > 10 µM

CC(=O)O[C@H]1C(=O)[C@@]2(C)[C@H]([C@H](OC(=O)c3ccccc3)[C@]3(O)C[C@H](OC(=O)[C@H](O)[C@@H](NC(=O)c4ccccc4)c4ccccc4)C(C)=C1C3(C)C)[C@]1(OC(C)=O)CO[C@@H]1C[C@@H]2O [PACLITAXEL]
IC50 [1]: < 0.008 µM | IC50 [2]: < 0.008 µM | IC50 [3]: < 0.008 µM | IC50 [4]: < 0.008 µM | IC50 [5]: < 0.008 µM | IC50 [6]: < 0.008 µM
